Results on seven compounds are retold here after ChEMBL document CHEMBL1154596, “The effects of C-terminal modifications on the opioid activity of [N-benzylTyr(1)]dynorphin A-(1-11) analogues” (J Med Chem, 2009).

For assay [1], the species on record is Rattus norvegicus. Nature of the assay: Selectivity ratio of Ki for rat kappa opioid receptor to Ki for rat mu opioid receptor.
The nature of assay [2]: Selectivity ratio of Ki for rat kappa opioid receptor to Ki for mouse delta opioid receptor.
Assay [3] addresses Kappa-type opioid receptor (Rattus norvegicus) (UniProt P34975). Nature of the assay: Activity at rat kappa opioid receptor expressed in CHO cells assessed as inhibition of adenylyl cyclase activity at 10 uM relative to Dyn A-(1-13)NH2. The assay is classed as functional, cell-based. A digest of the protocol: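 CHO cells stably expressing cloned rat KOR. Adenylyl cyclase inhibition was measured with each peptide at 10 μM. Efficacy is expressed relative to the maximal inhibition by the reference agonist Dyn A-(1-13)NH2 (100 nM). Values are mean ± SEM of at least three independent experiments.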

Assay [4] deals with Delta-type opioid receptor (Mus musculus, UniProt P32300). Nature of the assay: Displacement of [3H]DPDPE from mouse delta opioid receptor expressed in CHO cells. The assay is classed as cell-based. In short, it runs like this:
(§1)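 Radioligand competition binding on membranes of CHO cells stably expressing cloned rat KOR, rat MOR or mouse DOR. Ki values are mean ± SEM of at least three independent experiments.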

Assay [5] deals with Kappa-type opioid receptor (Rattus norvegicus, UniProt P34975). Nature of the assay: Displacement of [3H]diprenorphine from rat kappa opioid receptor expressed in CHO cells. The assay is classed as cell-based. In short, it runs like this:
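Radioligand competition binding on membranes of CHO cells stably expressing cloned rat KOR, rat MOR or mouse DOR. […] Ki values are mean ± SEM of at least three independent experiments.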

Assay [6] has as its target Mu-type opioid receptor (Rattus norvegicus, UniProt P33535). The assay can be described thus: Displacement of [3H]DAMGO from rat mu opioid receptor expressed in CHO cells. Format: cell-based. In short, it runs like this: as §1

Sequence of Kappa-type opioid receptor (Rattus norvegicus) (P34975 whole entry): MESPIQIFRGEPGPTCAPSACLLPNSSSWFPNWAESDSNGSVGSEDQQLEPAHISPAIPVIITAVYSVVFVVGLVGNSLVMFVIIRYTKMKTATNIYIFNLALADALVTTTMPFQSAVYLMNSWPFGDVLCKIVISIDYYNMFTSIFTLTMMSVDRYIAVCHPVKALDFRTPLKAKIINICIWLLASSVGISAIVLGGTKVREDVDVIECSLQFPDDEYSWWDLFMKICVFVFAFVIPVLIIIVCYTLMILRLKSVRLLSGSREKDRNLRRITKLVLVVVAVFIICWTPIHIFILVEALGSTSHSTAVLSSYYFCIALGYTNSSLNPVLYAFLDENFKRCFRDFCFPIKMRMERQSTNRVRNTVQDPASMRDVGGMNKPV
Sequence of Delta-type opioid receptor (P32300 whole entry): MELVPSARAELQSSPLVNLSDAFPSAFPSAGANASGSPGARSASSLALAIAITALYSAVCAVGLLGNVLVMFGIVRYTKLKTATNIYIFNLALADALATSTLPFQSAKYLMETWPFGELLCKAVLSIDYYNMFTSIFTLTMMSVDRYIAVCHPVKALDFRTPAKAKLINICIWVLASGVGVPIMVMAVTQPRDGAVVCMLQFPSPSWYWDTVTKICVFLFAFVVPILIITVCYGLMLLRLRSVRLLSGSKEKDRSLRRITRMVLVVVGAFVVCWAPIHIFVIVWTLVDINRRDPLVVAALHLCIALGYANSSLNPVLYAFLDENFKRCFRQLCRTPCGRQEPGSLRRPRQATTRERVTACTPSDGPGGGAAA
Sequence of Mu-type opioid receptor (P33535 whole entry): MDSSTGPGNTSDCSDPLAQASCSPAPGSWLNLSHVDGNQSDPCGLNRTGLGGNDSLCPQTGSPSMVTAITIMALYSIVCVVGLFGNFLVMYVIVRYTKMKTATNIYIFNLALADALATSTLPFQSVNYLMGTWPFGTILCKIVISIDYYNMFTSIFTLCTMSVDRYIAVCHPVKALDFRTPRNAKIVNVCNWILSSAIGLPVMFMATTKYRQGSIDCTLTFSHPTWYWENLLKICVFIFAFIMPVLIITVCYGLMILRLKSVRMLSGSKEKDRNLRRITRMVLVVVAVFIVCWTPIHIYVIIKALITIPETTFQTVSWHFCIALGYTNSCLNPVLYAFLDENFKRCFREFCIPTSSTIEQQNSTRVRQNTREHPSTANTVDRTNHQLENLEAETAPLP
Sequence of Kappa-type opioid receptor (P34975 whole entry): as the sequence (P34975 whole entry) above

Turning to `CC(C)C[C@H](NC(=O)[C@H](Cc1ccccc1)NC(=O)CNC(=O)CNC(=O)[C@H](Cc1ccc(O)cc1)NCc1ccccc1)C(=O)N[C@@H](CCCNC(=N)N)C(=O)N(C)[C@@H](CCCNC(=N)N)C(=O)N[C@H](C)C(=O)N[C@@H](CCCNC(=N)N)C(=O)N1CCC[C@H]1C(=O)N[C@@H](CCCCN)C(N)=O`, the Ratio Ki in assay [1] is 14; in assay [2] it was 147. For the same compound, the inhibition in assay [3] was 70%.
Take `CC(=O)NC[C@H](NC(=O)[C@H](CCCNC(=N)N)NC(=O)[C@H](CCCNC(=N)N)NC(=O)[C@@H](CC(N)=O)NC(=O)[C@H](Cc1ccccc1)NC(=O)CNC(=O)CNC(=O)[C@H](Cc1ccc(O)cc1)NCc1ccccc1)C(=O)N[C@@H](CCCNC(=N)N)C(=O)N1CCC[C@H]1C(=O)N[C@@H](CCCCN)C(N)=O`: the Ratio Ki in assay [1] amounted to 25; in assay [2], 149. The values for the Ki in assay [4], in assay [5] and in assay [6] were above 10000 nM, 66.9 nM and 1660 nM, respectively.
Take `CC(C)C[C@H](NC(=O)[C@H](Cc1ccccc1)NC(=O)CNC(=O)CNC(=O)[C@H](Cc1ccc(O)cc1)NCc1ccccc1)C(=O)N[C@@H](CCCNC(=N)N)C(=O)N(C)[C@@H](CCCNC(=N)N)C(=O)N[C@H](C)C(=O)N[C@@H](CCCNC(=N)N)C(=O)N1CCC[C@@H]1C(=O)N[C@@H](CCCCN)C(N)=O`: the Ratio Ki in assay [1] worked out at 16; in assay [2], 151. The inhibition in assay [3] was found to be 70%.
`CC[C@H](C)[C@H](NC(=O)[C@H](CCCNC(=N)N)N(C)C(=O)[C@H](CCCNC(=N)N)NC(=O)[C@H](CC(C)C)NC(=O)[C@H](Cc1ccccc1)NC(=O)CNC(=O)CNC(=O)[C@H](Cc1ccc(O)cc1)NCc1ccccc1)C(=O)N[C@@H](CCCNC(=N)N)C(=O)N1CCC[C@@H]1C(=O)N[C@@H](CCCCN)C(N)=O`: the inhibition in assay [3] was 70%.
In the case of `CC(C)C[C@H](NC(=O)[C@H](Cc1ccccc1)NC(=O)CNC(=O)CNC(=O)[C@H](Cc1ccc(O)cc1)NCc1ccccc1)C(=O)N[C@@H](CCCNC(=N)N)C(=O)N[C@@H](CCCNC(=N)N)C(=O)N[C@H](C)C(=O)N[C@@H](CCCNC(=N)N)C(=O)N1CCC[C@@H]1C(=O)N[C@@H](CCCCN)C(N)=O`, the Ratio Ki in assay [1] turned out to be 15; in assay [2], 109. Further, the inhibition in assay [3] amounted to 70%.
With `CC(C)C[C@H](NC(=O)[C@H](Cc1ccccc1)NC(=O)CNC(=O)CNC(=O)[C@H](Cc1ccc(O)cc1)NCc1ccccc1)C(=O)N[C@@H](CCCNC(=N)N)C(=O)N[C@@H](CCCNC(=N)N)C(=O)N[C@H](C)C(=O)N[C@@H](CCCNC(=N)N)C(=O)N1CCC[C@H]1C(=O)N[C@@H](CCCCN)C(N)=O`, the Ratio Ki worked out at 11 in assay [1] and 80 in assay [2]. Further, the inhibition in assay [3] was determined as 70%.
With `CC[C@H](C)[C@H](NC(=O)[C@H](CCCNC(=N)N)N(C)C(=O)[C@H](CCCNC(=N)N)NC(=O)[C@H](CC(C)C)NC(=O)[C@H](Cc1ccccc1)NC(=O)CNC(=O)CNC(=O)[C@H](Cc1ccc(O)cc1)NCc1ccccc1)C(=O)N[C@@H](CCCNC(=N)N)C(=O)N1CCC[C@H]1C(=O)N[C@@H](CCCCN)C(N)=O`, the inhibition in assay [3] is 70%.
